Converted amounts (≈) assume the structure as drawn. Blank lines part the entries; values can stand above or below the compound they belong to.
Assays:
[1] = Inhibition of Hepatitis C virus genotype 1a full length NS3/2K-NS4A protease using Ac-DED(Edans)EEAbupsi[COO]ASK(Dabcyl)-NH2 as substrate incubated for 10 mins prior to substrate addition by FRET analysis; design: species or system Hepatitis C virus subtype 1a
[2] = Half life in human liver microsomes at 1 uM after 5 mins by LC/MS/MS analysis
in vitro = conditions: human
[3] = Solubility of the compound in phosphate buffered saline at pH 7.4 after 1 hr by LC-MS/MS analysis
[4] = Apparent permeability from apical to basolateral side of human Caco2 cells at 10 uM; conditions: Caco-2
Hepatitis C virus = test: Antiviral activity against Hepatitis C virus genotype 1b infected in human HuH7 cells by subgenomic replicon-based luciferase assay; type: functional, organism-based, Hepacivirus hominis; conditions: Huh-7
In short: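 Huh-7 replicon cell line carrying a subgenomic HCV genotype 1b RNA replicon with a firefly luciferase reporter; replicon inhibition read by luciferase signal and reported as EC50.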

[5] = Cytotoxicity against human HuH7 cells; type: cell-based, Huh-7
NS3 protease [6] = target: NS3 protease (Hepacivirus C, UniProt C1KIQ2, A156T); test: Inhibition of Hepatitis C virus genotype 1a full length NS3/2K-NS4A protease A156T mutant using Ac-DED(Edans)EEAbupsi[COO]ASK(Dabcyl)-NH2 as substrate incubated for 10 mins prior to substrate addition by FRET analysis; design: species or system Hepatitis C virus subtype 1a
Sequence of NS3 protease (Hepacivirus C, UniProt C1KIQ2, A156T) (C1KIQ2 entry or part of it A156T): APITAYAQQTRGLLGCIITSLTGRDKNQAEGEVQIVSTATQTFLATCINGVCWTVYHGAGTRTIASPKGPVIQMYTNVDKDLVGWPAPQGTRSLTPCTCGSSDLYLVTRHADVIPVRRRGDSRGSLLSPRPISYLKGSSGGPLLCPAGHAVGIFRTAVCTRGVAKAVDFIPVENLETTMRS
In short: (§1)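 Ki (nM ± SD) determined against each resistant NS3/4A protease variant. A vitality value was calculated for each variant as V = [Ki × (kcat/Km)]variant / [Ki × (kcat/Km)]wild-type, normalising for the effect of the substitution on catalytic efficiency.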

NS3 protease [7] = target: NS3 protease (Hepacivirus C, UniProt C1KIQ2, R155K); test: Inhibition of Hepatitis C virus genotype 1a full length NS3/2K-NS4A protease R155K mutant using Ac-DED(Edans)EEAbupsi[COO]ASK(Dabcyl)-NH2 as substrate incubated for 10 mins prior to substrate addition by FRET analysis; design: species or system Hepatitis C virus subtype 1a; in short: as §1
Sequence of NS3 protease (Hepacivirus C, UniProt C1KIQ2, R155K) (C1KIQ2 entry or part of it R155K): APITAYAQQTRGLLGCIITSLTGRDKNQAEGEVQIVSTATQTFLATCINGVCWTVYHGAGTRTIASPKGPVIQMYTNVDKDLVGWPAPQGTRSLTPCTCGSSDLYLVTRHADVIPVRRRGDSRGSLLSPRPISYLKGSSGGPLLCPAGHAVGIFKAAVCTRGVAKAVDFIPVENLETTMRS

NS3 protease [8] = target: NS3 protease (Hepacivirus C, UniProt C1KIQ2, D168V); test: Inhibition of Hepatitis C virus genotype 1a full length NS3/2K-NS4A protease D168V mutant using Ac-DED(Edans)EEAbupsi[COO]ASK(Dabcyl)-NH2 as substrate incubated for 10 mins prior to substrate addition by FRET analysis; design: species or system Hepatitis C virus subtype 1a; in short: as §1
Sequence of NS3 protease (Hepacivirus C, UniProt C1KIQ2, D168V) (C1KIQ2 entry or part of it D168V): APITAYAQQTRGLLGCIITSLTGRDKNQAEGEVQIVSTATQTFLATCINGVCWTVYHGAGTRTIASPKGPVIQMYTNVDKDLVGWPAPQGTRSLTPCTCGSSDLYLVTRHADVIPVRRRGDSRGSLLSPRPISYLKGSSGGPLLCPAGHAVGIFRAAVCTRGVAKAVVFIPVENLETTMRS

Compound: C=Cc1cc(C(NC(=O)OC2CCCC2)C(=O)Nc2cccc(C(=O)NS(=O)(=O)c3ccc(C(F)(F)F)cc3)c2)ccc1Oc1cc(OC)nc(-c2ccccc2)n1 (configuration not stated)
Ki [1]: 72 nM

Compound: C=Cc1cc(C(NC(=O)N2CCOCC2)C(=O)Nc2cccc(C(=O)NS(=O)(=O)c3ccc(C(F)(F)F)cc3)c2)ccc1Oc1cc(OC)nc(-c2ccccc2)n1 (configuration not stated)
Ki [1]: 590 nM

half-life at 5 min, 1 µM ([2]; liver microsomes): 0.917 h
microsomal CLint at 5 min, 1 µM (in vitro; liver microsomes): 25 µL/min/mg
Compound: C=Cc1cc(C(NC(=O)OC(C)(C)C)C(=O)Nc2ccc(C(=O)NS(=O)(=O)c3ccc(C(F)(F)F)cc3)cc2)ccc1Oc1cc(OC)nc(-c2ccccc2)n1 (configuration not stated)
Ki [1]: 46 nM

solubility at 1 h [3]: 5 µM (≈ 4.02 µg/mL)
half-life at 5 min, 1 µM ([2]; microsomes): 1.47 h
microsomal CLint at 5 min, 1 µM (in vitro; microsomes): 16 µL/min/mg
Papp A→B at 10 µM [4]: 4 ×10⁻⁶ cm/s
Compound: C=Cc1cc(C(NC(=O)OC(C)(C)C)C(=O)Nc2ccccc2C(=O)NS(=O)(=O)c2ccc(C(F)(F)F)cc2)ccc1Oc1cc(OC)nc(-c2ccccc2)n1 (configuration not stated)
Ki [1]: 240 nM

Compound: C=CCCCS(=O)(=O)NC(=O)c1cccc(NC(=O)[C@@H](NC(=O)[C@@H](NC(=O)OC(C)(C)C)C(C)(C)C)c2ccc(Oc3cc(OC)nc(-c4ccccc4)n3)c(C=C)c2)c1
Ki [1]: 88 nM

EC50 (Hepatitis C virus): 12500 nM
Compound: C=CCCCS(=O)(=O)NC(=O)c1ccccc1NC(=O)C(NC(=O)[C@@H](NC(=O)OC(C)(C)C)C(C)(C)C)c1ccc(Oc2cc(OC)nc(-c3ccccc3)n2)c(C=C)c1 (mixture of isomers)
CC50 [5]: ≥ 50000 nM

Compound: C=CCCCS(=O)(=O)NC(=O)c1ccccc1NC(=O)[C@@H](NC(=O)[C@@H](NC(=O)OC(C)(C)C)C(C)(C)C)c1ccc(Oc2cc(OC)nc(-c3ccccc3)n2)c(C=C)c1
Ki [1]: 26 nM

Compound: CCC[C@H](NC(=O)[C@@H]1[C@H]2CCC[C@H]2CN1C(=O)[C@@H](NC(=O)[C@@H](NC(=O)c1cnccn1)C1CCCCC1)C(C)(C)C)C(=O)C(=O)NC1CC1
Ki [1]: 40 nM

Compound: C=Cc1cc(C(NC(=O)OC(C)(C)C)C(=O)Nc2cccc(C(=O)NS(=O)(=O)c3ccc(C(F)(F)F)cc3)c2)ccc1Oc1cc(OC)nc(-c2ccccc2)n1 (configuration not stated)
EC50 (Hepatitis C virus): 27500 nM
Ki [1]: 58 nM
Ki (NS3 protease [6]): 110 nM
half-life at 5 min, 1 µM ([2]; liver microsomes): 1.95 h
Ki (NS3 protease [7]): 580 nM
microsomal CLint at 5 min, 1 µM (in vitro; liver microsomes): 12 µL/min/mg
Papp A→B at 10 µM [4]: 1 ×10⁻⁶ cm/s
CC50 [5]: ≥ 50000 nM
Ki (NS3 protease [8]): 180 nM

half-life at 5 min, 1 µM ([2]; liver microsomes): 3.23 h
microsomal CLint at 5 min, 1 µM (in vitro; liver microsomes): 7 µL/min/mg
Compound: C=Cc1cc(C(NC(=O)NC(C)(C)C)C(=O)Nc2cccc(C(=O)NS(=O)(=O)c3ccc(C(F)(F)F)cc3)c2)ccc1Oc1cc(OC)nc(-c2ccccc2)n1 (configuration not stated)
Ki [1]: 140 nM

Compound: C=CCCCS(=O)(=O)NC(=O)c1cccc(NC(=O)C(NC(=O)OC2CCCC2)c2ccc(Oc3cc(OC)nc(-c4ccccc4)n3)c(C=C)c2)c1 (configuration not stated)
Ki [1]: 130 nM

Compound: C=CCCCS(=O)(=O)NC(=O)c1ccc(NC(=O)[C@H](NC(=O)[C@@H](NC(=O)OC(C)(C)C)C(C)(C)C)c2ccc(Oc3cc(OC)nc(-c4ccccc4)n3)c(C=C)c2)cc1
Ki [1]: 110 nM

Compound: C=CCCCS(=O)(=O)NC(=O)c1cccc(NC(=O)C(NC(=O)OC(C)(C)C)c2ccc(Oc3cc(OC)nc(-c4ccccc4)n3)c(C=C)c2)c1 (configuration not stated)
Ki [1]: 210 nM

Compound: C=CCCCS(=O)(=O)NC(=O)c1cccc(NC(=O)[C@H](NC(=O)[C@@H](NC(=O)OC(C)(C)C)C(C)(C)C)c2ccc(Oc3cc(OC)nc(-c4ccccc4)n3)c(C=C)c2)c1
Ki [1]: 100 nM

Compound: C=Cc1cc([C@H](NC(=O)[C@@H](NC(=O)OC(C)(C)C)C(C)(C)C)C(=O)Nc2ccccc2C(=O)NS(=O)(=O)c2ccc(C(F)(F)F)cc2)ccc1Oc1cc(OC)nc(-c2ccccc2)n1
Ki [1]: 45 nM

Compound: C=Cc1cc([C@H](NC(=O)[C@@H](NC(=O)OC(C)(C)C)C(C)(C)C)C(=O)Nc2ccc(C(=O)NS(=O)(=O)c3ccc(C(F)(F)F)cc3)cc2)ccc1Oc1cc(OC)nc(-c2ccccc2)n1
Ki [1]: 30 nM

solubility at 1 h [3]: 101 µM (≈ 73.5 µg/mL)
half-life at 5 min, 1 µM ([2]; microsomes): 0.35 h
microsomal CLint at 5 min, 1 µM (in vitro; microsomes): 66 µL/min/mg
Papp A→B at 10 µM [4]: 1 ×10⁻⁶ cm/s
Compound: C=CCCCS(=O)(=O)NC(=O)c1ccccc1NC(=O)[C@@H](NC(=O)OC(C)(C)C)c1ccc(Oc2cc(OC)nc(-c3ccccc3)n2)c(C=C)c1
Ki [1]: 190 nM

Compound: C=Cc1cc(C(NC(=O)OC2CCCC2)C(=O)Nc2ccc(C(=O)NS(=O)(=O)c3ccc(C(F)(F)F)cc3)cc2)ccc1Oc1cc(OC)nc(-c2ccccc2)n1 (configuration not stated)
Ki [1]: 55 nM

Compound: C=Cc1cc(C(N)C(=O)Nc2cccc(C(=O)NS(=O)(=O)c3ccc(C(F)(F)F)cc3)c2)ccc1Oc1cc(OC)nc(-c2ccccc2)n1 (configuration not stated)
Ki [1]: 1200 nM

Compound: C=CCCCS(=O)(=O)NC(=O)c1ccc(NC(=O)[C@@H](NC(=O)[C@@H](NC(=O)OC(C)(C)C)C(C)(C)C)c2ccc(Oc3cc(OC)nc(-c4ccccc4)n3)c(C=C)c2)cc1
Ki [1]: 96 nM

Compound: C=Cc1cc(C(NC(=O)c2cccnc2)C(=O)Nc2cccc(C(=O)NS(=O)(=O)c3ccc(C(F)(F)F)cc3)c2)ccc1Oc1cc(OC)nc(-c2ccccc2)n1 (configuration not stated)
Ki [1]: 240 nM

Compound: C=CCCCS(=O)(=O)NC(=O)c1ccc(NC(=O)C(NC(=O)OC(C)(C)C)c2ccc(Oc3cc(OC)nc(-c4ccccc4)n3)c(C=C)c2)cc1 (configuration not stated)
Ki [1]: 220 nM

Compound: C=Cc1cc(C(NC(C)=O)C(=O)Nc2cccc(C(=O)NS(=O)(=O)c3ccc(C(F)(F)F)cc3)c2)ccc1Oc1cc(OC)nc(-c2ccccc2)n1 (configuration not stated)
Ki [1]: 700 nM

Compound: C=CCCCS(=O)(=O)NC(=O)c1ccccc1NC(=O)[C@H](NC(=O)[C@@H](NC(=O)OC(C)(C)C)C(C)(C)C)c1ccc(Oc2cc(OC)nc(-c3ccccc3)n2)c(C=C)c1
Ki [1]: 33 nM

Compound: COc1ccc2c(O[C@@H]3C[C@H]4C(=O)N[C@]5(C(=O)O)C[C@H]5/C=C\CCCCC[C@H](NC(=O)OC5CCCC5)C(=O)N4C3)cc(-c3csc(NC(C)C)n3)nc2c1
Ki [1]: 300 nM

Compound: C=Cc1cc([C@@H](NC(=O)[C@@H](NC(=O)OC(C)(C)C)C(C)(C)C)C(=O)Nc2ccc(C(=O)NS(=O)(=O)c3ccc(C(F)(F)F)cc3)cc2)ccc1Oc1cc(OC)nc(-c2ccccc2)n1
Ki [1]: 30 nM

Compound: C=Cc1cc([C@H](NC(=O)[C@@H](NC(=O)OC(C)(C)C)C(C)(C)C)C(=O)Nc2cccc(C(=O)NS(=O)(=O)c3ccc(C(F)(F)F)cc3)c2)ccc1Oc1cc(OC)nc(-c2ccccc2)n1
EC50 (Hepatitis C virus): > 50000 nM
Ki [1]: 24 nM
Ki (NS3 protease [6]): 53 nM
solubility at 1 h [3]: 43 µM (≈ 39.4 µg/mL)
half-life at 5 min, 1 µM ([2]; liver microsomes): 0.283 h
Ki (NS3 protease [7]): 210 nM
microsomal CLint at 5 min, 1 µM (in vitro; liver microsomes): 80 µL/min/mg
Papp A→B at 10 µM [4]: 9.7 ×10⁻⁶ cm/s
CC50 [5]: ≥ 50000 nM
Ki (NS3 protease [8]): 110 nM

Source: ChEMBL document CHEMBL3124859, “Novel Peptidomimetic Hepatitis C Virus NS3/4A Protease Inhibitors Spanning the P2-P1' Region” (ACS Med Chem Lett, 2014)
